In ChEMBL document CHEMBL1671716, “Antimicrobial susceptibility patterns for recent clinical isolates of anaerobic bacteria in South Korea” (2010):
Converted amounts (≈) assume the structure as drawn.

Tests used:
Eubacterium sp. [1] = test: Antimicrobial activity against Eubacterium sp. assessed as percent resistant isolates after 48 hrs by agar dilution method; type: functional
How it was run: (§1)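 CLSI agar dilution on recent Korean clinical anaerobe isolates. Inoculum 10^5 CFU per spot by replicator. Plates incubated in an anaerobic chamber at 37°C for 48 h. For piperacillin plus tazobactam, tazobactam was held constant at 4 μg/ml. Resistance and susceptibility rates derived from MICs.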

[2] = test system: Parabacteroides distasonis; test: Antimicrobial activity against Bacteroides distasonis assessed as percent susceptible isolates after 48 hrs by agar dilution method; type: functional
Parvimonas micra = test: Antimicrobial activity against Peptostreptococcus micros after 48 hrs by agar dilution method; type: functional
How it was run: (§2)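 CLSI agar dilution (M11-A7); inoculum 10^5 CFU applied by replicator; plates incubated anaerobically 48 h at 37°C. For piperacillin-tazobactam, tazobactam held constant at 4 μg/ml.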

Hoylesella oralis [3] = test: Antimicrobial activity against Prevotella oralis assessed as percent susceptible isolates after 48 hrs by agar dilution method; type: functional
How it was run: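 CLSI agar dilution MIC testing of clinical isolates. 10^5 CFU spotted by replicator, plates incubated 48 h at 37°C in an anaerobic chamber. Susceptibility rates derived from the MICs.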

Fusobacterium nucleatum = test: Antimicrobial activity against Fusobacterium nucleatum after 48 hrs by agar dilution method; type: functional; how it was run: as §2
Hoylesella oralis [4] = test: Antimicrobial activity against Prevotella oralis assessed as percent resistant isolates after 48 hrs by agar dilution method; type: functional; how it was run: as §1
Schaalia meyeri = test: Antimicrobial activity against Actinomyces meyeri after 48 hrs by agar dilution method; type: functional
How it was run: (§3)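 MICs on clinical anaerobe isolates by the CLSI agar dilution method. Inoculum of 10^5 CFU applied with a Steers replicator. Plates incubated 48 h at 37°C in an anaerobic chamber.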

Anaerococcus prevotii [5] = test: Antimicrobial activity against Anaerococcus prevotii after 48 hrs by agar dilution method; type: functional; how it was run: as §3
Bacteroides caccae [6] = test: Antimicrobial activity against Bacteroides caccae assessed as percent resistant isolates after 48 hrs by agar dilution method; type: functional; how it was run: as §1
Bacteroides caccae [7] = test: Antimicrobial activity against Bacteroides caccae assessed as percent susceptible isolates after 48 hrs by agar dilution method; type: functional
[8] = test system: Parabacteroides distasonis; test: Antimicrobial activity against Bacteroides distasonis assessed as percent resistant isolates after 48 hrs by agar dilution method; type: functional; how it was run: as §1
Finegoldia magna [9] = test: Antimicrobial activity against Finegoldia magna assessed as percent resistant isolates after 48 hrs by agar dilution method; type: functional; how it was run: as §1
Schaalia odontolytica [10] = test: Antimicrobial activity against Actinomyces odontolyticus after 48 hrs by agar dilution method; type: functional; how it was run: as §3
Actinomyces israelii [11] = test: Antimicrobial activity against Actinomyces israelii assessed as percent resistant isolates after 48 hrs by agar dilution method; type: functional; how it was run: as §1
Actinomyces israelii [12] = test: Antimicrobial activity against Actinomyces israelii after 48 hrs by agar dilution method; type: functional; how it was run: as §3
[13] = test system: Bifidobacterium adolescentis; test: Antimicrobial activity against Bifidobacterium adolescentis assessed as percent resistant isolates after 48 hrs by agar dilution method; type: functional; how it was run: as §1
Bacteroides ovatus = test: Antimicrobial activity against Bacteroides ovatus assessed as percent resistant isolates after 48 hrs by agar dilution method; type: functional; how it was run: as §1
Finegoldia magna [14] = test: Antimicrobial activity against Finegoldia magna after 48 hrs by agar dilution method; type: functional; how it was run: as §2
Phocaeicola vulgatus [15] = test: Antimicrobial activity against Bacteroides vulgatus assessed as percent resistant isolates after 48 hrs by agar dilution method; type: functional; how it was run: as §1
Prevotella buccae [16] = test: Antimicrobial activity against Prevotella buccae assessed as percent resistant isolates after 48 hrs by agar dilution method; type: functional, Segatella buccae; how it was run: as §1
[17] = test system: Bifidobacterium adolescentis; test: Antimicrobial activity against Bifidobacterium adolescentis after 48 hrs by agar dilution method; type: functional; how it was run: as §3
Bacteroides fragilis [18] = test: Antimicrobial activity against Bacteroides fragilis after 48 hrs by agar dilution method; type: functional; how it was run: as §3
Bifidobacterium sp. [19] = test: Antimicrobial activity against Bifidobacterium sp. after 48 hrs by agar dilution method; type: functional; how it was run: as §3
[20] = test system: Peptostreptococcus anaerobius; test: Antimicrobial activity against Peptostreptococcus anaerobius assessed as percent susceptible isolates after 48 hrs by agar dilution method; type: functional; how it was run: as §1
Prevotella intermedia [21] = test: Antimicrobial activity against Prevotella intermedia after 48 hrs by agar dilution method; type: functional; how it was run: as §2
[22] = test system: Parabacteroides distasonis; test: Antimicrobial activity against Bacteroides distasonis after 48 hrs by agar dilution method; type: functional; how it was run: as §3
Schaalia odontolytica [23] = test: Antimicrobial activity against Actinomyces odontolyticus assessed as percent resistant isolates after 48 hrs by agar dilution method; type: functional; how it was run: as §1
Bacteroides caccae [24] = test: Antimicrobial activity against Bacteroides caccae after 48 hrs by agar dilution method; type: functional; how it was run: as §3
Phocaeicola vulgatus [25] = test: Antimicrobial activity against Bacteroides vulgatus assessed as percent susceptible isolates after 48 hrs by agar dilution method; type: functional
Bifidobacterium sp. [26] = test: Antimicrobial activity against Bifidobacterium sp. assessed as percent susceptible isolates after 48 hrs by agar dilution method; type: functional; how it was run: as §2
Anaerococcus prevotii [27] = test: Antimicrobial activity against Anaerococcus prevotii assessed as percent resistant isolates after 48 hrs by agar dilution method; type: functional; how it was run: as §1
Actinomyces naeslundii [28] = test: Antimicrobial activity against Actinomyces naeslundii after 48 hrs by agar dilution method; type: functional; how it was run: as §3
Clostridioides difficile [29] = test: Antimicrobial activity against Clostridium difficile assessed as percent susceptible isolates after 48 hrs by agar dilution method; type: functional
Prevotella buccae [30] = test: Antimicrobial activity against Prevotella buccae assessed as percent susceptible isolates after 48 hrs by agar dilution method; type: functional, Segatella buccae; how it was run: as §2
Prevotella intermedia [31] = test: Antimicrobial activity against Prevotella intermedia assessed as percent resistant isolates after 48 hrs by agar dilution method; type: functional; how it was run: as §1
Prevotella bivia = test: Antimicrobial activity against Prevotella bivia after 48 hrs by agar dilution method; type: functional; how it was run: as §2
Finegoldia magna [32] = test: Antimicrobial activity against Finegoldia magna assessed as percent susceptible isolates after 48 hrs by agar dilution method; type: functional; how it was run: as §2
Anaerococcus prevotii [33] = test: Antimicrobial activity against Anaerococcus prevotii assessed as percent susceptible isolates after 48 hrs by agar dilution method; type: functional
Bifidobacterium sp. [34] = test: Antimicrobial activity against Bifidobacterium sp. assessed as percent resistant isolates after 48 hrs by agar dilution method; type: functional; how it was run: as §1
[35] = test system: Peptostreptococcus anaerobius; test: Antimicrobial activity against Peptostreptococcus anaerobius after 48 hrs by agar dilution method; type: functional; how it was run: as §2
Bacteroides fragilis [36] = test: Antimicrobial activity against Bacteroides fragilis assessed as percent susceptible isolates after 48 hrs by agar dilution method; type: functional
Actinomyces naeslundii [37] = test: Antimicrobial activity against Actinomyces naeslundii assessed as percent resistant isolates after 48 hrs by agar dilution method; type: functional; how it was run: as §1
Phocaeicola vulgatus [38] = test: Antimicrobial activity against Bacteroides vulgatus after 48 hrs by agar dilution method; type: functional; how it was run: as §3
[39] = test system: Peptoniphilus asaccharolyticus; test: Antimicrobial activity against Peptoniphilus asaccharolyticus assessed as percent susceptible isolates after 48 hrs by agar dilution method; type: functional; how it was run: as §2
Eubacterium sp. [40] = test: Antimicrobial activity against Eubacterium sp. assessed as percent susceptible isolates after 48 hrs by agar dilution method; type: functional; how it was run: as §2
Fusobacterium necrogenes = test: Antimicrobial activity against Fusobacterium necrogenes after 48 hrs by agar dilution method; type: functional; how it was run: as §2
[41] = test system: Bifidobacterium adolescentis; test: Antimicrobial activity against Bifidobacterium adolescentis assessed as percent susceptible isolates after 48 hrs by agar dilution method; type: functional
Clostridioides difficile [42] = test: Antimicrobial activity against Clostridium difficile assessed as percent resistant isolates after 48 hrs by agar dilution method; type: functional

CO[C@@]1(NC(=O)C2SC(=C(C(N)=O)C(=O)O)S2)C(=O)N2C(C(=O)O)=C(CSc3nnnn3C)CS[C@@H]21 (some centres undefined) [CEFOTETAN]
Activity (Eubacterium sp. [1]): 15%
Activity [2]: 89%
MIC50 (Parvimonas micra): 4 µg/mL (≈ 6.95 µM)
MIC90 (Parvimonas micra): 64 µg/mL (≈ 111 µM)
Activity (Hoylesella oralis [3]): 72%
MIC (Fusobacterium nucleatum): 0.06 µg/mL (≈ 0.104 µM)
Activity (Hoylesella oralis [4]): 17%
MIC50 (Schaalia meyeri): 4 µg/mL (≈ 6.95 µM)
MIC90 (Schaalia meyeri): 64 µg/mL (≈ 111 µM)
MIC50 (Anaerococcus prevotii [5]): 1 µg/mL (≈ 1.74 µM)
MIC90 (Anaerococcus prevotii [5]): 2 µg/mL (≈ 3.47 µM)
Activity (Bacteroides caccae [6]): 86%
Activity (Bacteroides caccae [7]): 89%
Activity [8]: 86%
Activity (Finegoldia magna [9]): 0%
MIC50 (Schaalia odontolytica [10]): 4 µg/mL (≈ 6.95 µM)
MIC90 (Schaalia odontolytica [10]): 64 µg/mL (≈ 111 µM)
Activity (Actinomyces israelii [11]): 15%
MIC50 (Actinomyces israelii [12]): 4 µg/mL (≈ 6.95 µM)
MIC90 (Actinomyces israelii [12]): 64 µg/mL (≈ 111 µM)
Activity [13]: 0%
Activity (Bacteroides ovatus): 86%
MIC50 (Finegoldia magna [14]): 1 µg/mL (≈ 1.74 µM)
MIC90 (Finegoldia magna [14]): 2 µg/mL (≈ 3.47 µM)
Activity (Phocaeicola vulgatus [15]): 86%
Activity (Prevotella buccae [16]): 17%
MIC50 [17]: 4 µg/mL (≈ 6.95 µM)
MIC90 [17]: 64 µg/mL (≈ 111 µM)
MIC50 (Bacteroides fragilis [18]): 8 µg/mL (≈ 13.9 µM)
MIC90 (Bacteroides fragilis [18]): 64 µg/mL (≈ 111 µM)
MIC50 (Bifidobacterium sp. [19]): 4 µg/mL (≈ 6.95 µM)
MIC90 (Bifidobacterium sp. [19]): 64 µg/mL (≈ 111 µM)
Activity [20]: 62%
MIC50 (Prevotella intermedia [21]): 2 µg/mL (≈ 3.47 µM)
MIC90 (Prevotella intermedia [21]): 16 µg/mL (≈ 27.8 µM)
MIC50 [22]: > 128 µg/mL
MIC90 [22]: > 128 µg/mL
Activity (Schaalia odontolytica [23]): 15%
MIC50 (Bacteroides caccae [24]): > 128 µg/mL
MIC90 (Bacteroides caccae [24]): > 128 µg/mL
Activity (Phocaeicola vulgatus [25]): 89%
Activity (Bifidobacterium sp. [26]): 85%
Activity (Anaerococcus prevotii [27]): 0%
MIC50 (Actinomyces naeslundii [28]): 4 µg/mL (≈ 6.95 µM)
MIC90 (Actinomyces naeslundii [28]): 64 µg/mL (≈ 111 µM)
Activity (Clostridioides difficile [29]): 83%
Activity (Prevotella buccae [30]): 72%
Activity (Prevotella intermedia [31]): 0%
MIC50 (Prevotella bivia): 4 µg/mL (≈ 6.95 µM)
MIC90 (Prevotella bivia): 64 µg/mL (≈ 111 µM)
Activity (Finegoldia magna [32]): 100%
Activity (Anaerococcus prevotii [33]): 100%
Activity (Bifidobacterium sp. [34]): 15%
MIC50 [35]: 4 µg/mL (≈ 6.95 µM)
MIC90 [35]: 64 µg/mL (≈ 111 µM)
Activity (Bacteroides fragilis [36]): 71%
Activity (Actinomyces naeslundii [37]): 15%
MIC50 (Phocaeicola vulgatus [38]): > 128 µg/mL
MIC90 (Phocaeicola vulgatus [38]): > 128 µg/mL
Activity [39]: 100%
Activity (Eubacterium sp. [40]): 85%
MIC (Fusobacterium necrogenes): 0.06 µg/mL (≈ 0.104 µM)
Activity [41]: 85%
Activity (Clostridioides difficile [42]): 17%
